Reference: ChEMBL document CHEMBL1156237, “Antiviral activity of benzimidazole derivatives. II. Antiviral activity of 2-phenylbenzimidazole derivatives” (Bioorg Med Chem, 2010)
Active and inactive are the calls of the source. No rule for the calls is given here.

Key:
[1] = tested on: Bovine viral diarrhea virus 1; experiment: Antiviral activity against Bovine viral diarrhea virus NADL infected in MDBK cells assessed as protection from virus-induced cytopathogenicity after 3 to 4 days by MTT method; assay type: functional, organism-based, Bovine viral diarrhea virus 1-NADL; conditions: Bovine viral diarrhea virus isolates and strains, MDBK
Outline: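 Cytopathogenicity protection assay. MDBK cells at 3 × 10^4/well, grown overnight to confluence. Infected with BVDV NADL at m.o.i. 0.01 in MEM-E with 0.5% inactivated FBS, 1 mM Na pyruvate and 1% kanamycin. Serial compound dilutions added after 1 h. After 3–4 days at 37 °C, viability read by MTT; EC50 is the concentration giving 50% protection.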

[2] = Cytotoxicity against african green monkey Vero cells; assay type: cell-based; conditions: chlorocebus sabaeus
Outline: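 Vero 76 monolayers exposed to serial compound dilutions, run in parallel on the same 24-well plates as the plaque-reduction assays. CC50 is the concentration reducing viability of mock-infected cells by 50%.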

[3] = Selectivity index, ratio of CC50 for human MT4 cells to EC50 for Vaccinia virus Elstree-Lister; assay type: toxicity, cell-based; conditions: read-out: Ratio CC50/EC50
[4] = Selectivity index, ratio of CC50 for african green monkey Vero cells to EC50 for Vaccinia virus Elstree-Lister; assay type: toxicity, cell-based; conditions: read-out: Ratio CC50/EC50
[5] = tested on: Poliovirus 1; experiment: Antiviral activity against Polio virus type1 Sabin strain Chat infected in african green monkey Vero cells after 2 days by plaque reduction assay; assay type: functional, organism-based, Human poliovirus 1 strain Sabin; conditions: Enterovirus C, 48 h
[6] = Cytotoxicity against human MT4 cells after 96 hrs by MTT assay; assay type: cell-based; conditions: MT4 cells
Outline: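 Exponentially growing MT-4 cells at 1 × 10^5 cells/mL in RPMI-1640 with 10% FCS, exposed to serial compound dilutions at 37 °C, 5% CO2. Viability by MTT after 96 h; CC50 is the concentration reducing viability of mock-infected cells by 50%.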

[7] = tested on: Human alphaherpesvirus 1; experiment: Antiviral activity against HSV1 KOS infected in african green monkey Vero cells after 3 days by plaque reduction assay; assay type: functional, organism-based; conditions: Human alphaherpesvirus 1, KOS, 72 h
Outline: (§1)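 Plaque reduction assay. Vero 76 cells at 2 × 10^5/well, grown overnight to confluence in D-MEM with 10% FBS. Infected 2 h with 50–100 PFU/well, unadsorbed virus removed. Overlay of D-MEM with 1% inactivated FBS and 0.75% methylcellulose, with or without serial compound dilutions. Incubated at 37 °C for 3 days (HSV-1 KOS, CVB-2 Ohio-1) or 5 days (RSV A2). Fixed and stained with crystal violet in 50% ethanol; plaques counted; EC50 by linear regression.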

[8] = tested on: Vesicular stomatitis virus; experiment: Antiviral activity against VSV Indiana lab infected in african green monkey Vero cells after 2 days by plaque reduction assay; assay type: functional, organism-based
[9] = tested on: Human immunodeficiency virus 1; experiment: Antiviral activity against HIV1 3B infected in human MT4 cells assessed as protection from virus-induced cytopathogenicity after 4 days by MTT method; assay type: functional, organism-based
Outline: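 MT-4 cells, 1 × 10^4/well in RPMI with or without serial compound dilutions, infected with HIV-1 IIIB, 100 CCID50 (m.o.i. 0.01). Protection from virus-induced cytopathogenicity read by MTT.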

[10] = tested on: Yellow fever virus; experiment: Antiviral activity against Yellow fever virus 17D infected in BHK cells assessed as protection from virus-induced cytopathogenicity after 3 to 4 days by MTT method; assay type: functional, organism-based
[11] = Cytotoxicity against BHK cells after 48 to 96 hrs by MTT assay; assay type: cell-based, Mesocricetus auratus; conditions: hamster
Outline: (§2)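 Cell seeding: MDBK at 6 × 10^5 cells/mL in MEM-E with 10% horse serum and 1 mM Na pyruvate; BHK at 1 × 10^6 cells/mL in MEM-E with 10% FBS. Serial compound dilutions, 37 °C, 5% CO2. Viability of mock-infected cells by MTT after 48–96 h; CC50 is the concentration reducing viability by 50%.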

[12] = Cytotoxicity against MDBK cells after 48 to 96 hrs by MTT assay; assay type: cell-based, Bos taurus; conditions: cattle, MDBK cells; outline: as §2
[13] = tested on: Vaccinia virus; experiment: Antiviral activity against Vaccinia virus Elstree-Lister infected in african green monkey Vero cells after 3 days by plaque reduction assay; assay type: functional, organism-based; conditions: Orthopoxvirus vaccinia, 72 h
[14] = tested on: Respiratory syncytial virus; experiment: Antiviral activity against RSV A2 infected in african green monkey Vero cells after 5 days by plaque reduction assay; assay type: functional, organism-based; conditions: human respiratory syncytial virus, A2, Vero, 120 h; outline: as §1
[15] = tested on: Coxsackievirus B2; experiment: Antiviral activity against Human coxsackievirus B2 Ohio-1 infected in african green monkey Vero cells after 3 days by plaque reduction assay; assay type: functional, organism-based, Coxsackievirus B2 (strain Ohio-1); conditions: Enterovirus B, Vero, 72 h; outline: as §1

For `O=[N+]([O-])c1ccc(-c2nc3cc(Cl)c(Cl)cc3[nH]2)cc1`, the EC50 [1] was greater than 56 µM, the CC50 [2] was no less than 100 µM and the selectivity ratio [3] was 170. For the same compound, the selectivity ratio [4] was no less than 1000, the EC50 [5] was greater than 100 µM and the CC50 at 96 h [6] was 17 µM. For the same compound, the EC50 [7] was greater than 100 µM, the Activity [8] was “inactive” and the Activity [9] was “inactive”. The EC50 [10] was greater than 100 µM, the CC50 [11] was greater than 100 µM and the CC50 [12] was 56 µM. It also gave an EC50 [13] of 0.1 µM, an EC50 [14] greater than 100 µM and an EC50 [15] greater than 100 µM.
